Test results as given in paper PMC5768938 (World Journal of Gastroenterology, 2018).
Marks after values point to notes of the source that are not given here.

Experiments:
TGR5 = settings: read-out: TGR5 EC50; in vitro; cited from earlier work
FXR = settings: read-out: FXR EC50; in vitro; cited from earlier work
ob/ob-NASH mice = test: Liver histology; assay type: in vivo; settings: 16 wk; for Collagen 1a1 (fibrosis) % fractional area, Before treatment / Galectin-3 (inflammation) % fractional area, Before treatment / Lipid (steatosis) % fractional area, Before treatment: baseline biopsy; for Collagen 1a1 (fibrosis) % fractional area, Before treatment / Galectin-3 (inflammation) % fractional area, Before treatment / Lipid (steatosis) % fractional area, Before treatment / Collagen 1a1 (fibrosis) % fractional area, After treatment / Galectin-3 (inflammation) % fractional area, After treatment / Lipid (steatosis) % fractional area, After treatment: mean ± SE
Summary of the method: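 Biopsy-confirmed ob/ob-NASH mice (AMLN diet; n = 11-12/group, stratified by Col1a1 fibrosis) were dosed orally with vehicle or test compound for 16 wk. Baseline biopsies and terminal left lateral lobe samples were fixed overnight in 4% PFA, paraffin-sectioned at 3 μm, and stained with HE, anti-Col1a1 and anti-galectin-3. Scoring was blinded. Immunoreactive area was expressed as % of parenchymal area after subtracting fat area from adjacent HE sections. Responders had ≥1-point change (χ2 test).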

[1] = LC/MS/MS determination of compound levels in liver and ileum, 14 d dosing; assay type: in vivo; settings: 1-30 mg/kg PO, chow-fed C57Bl6 mice
Summary of the method: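 Chow-fed C57Bl6 mice were dosed PO QD with test compounds at 1-30 mg/kg for 14 d. Weighed liver and ileum were bead-homogenised in 7 volumes of 80/20 ACN/HBSS and centrifuged. Supernatant was dried under nitrogen and reconstituted in 60/40 methanol/10 mmol/L ammonium acetate with 25 nmol/L d5-GCA internal standard, then filtered. Analysis used UHPLC-high-resolution MS in negative ESI with a C18 column at 45 °C and matrix-matched quadratic (1/x) calibration.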

FXR target genes = test: Hepatic and ileal FXR target gene expression by RNA sequencing, 14 d dosing; assay type: in vivo; settings: 1-30 mg/kg PO, 2 wk, lean C57Bl6 mice, RNAseq
Summary of the method: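 Lean chow-fed C57Bl6 mice received FXR-agonist test compounds at 1, 3, 10 or 30 mg/kg PO QD for 14 d. Liver and ileum transcriptomes were profiled by RNA sequencing using stranded mRNA libraries on a NextSeq 500. Prototypic FXR target genes were analysed by two-way ANOVA with Bonferroni post-hoc test against untreated (dose 0) animals.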

[2] = 10 mg/kg, subjects achieving > 1 points improvement in score from baseline

CC[C@H]1[C@@H](O)[C@@H]2[C@H](C[C@H](O)[C@]3(C)[C@@H]([C@H](C)C[C@H](C)C(=O)O)CC[C@@H]23)[C@@]2(C)CC[C@@H](O)C[C@@H]12 [INT-777]
EC50 (TGR5): […]

CC[C@H]1[C@@H](O)[C@@H]2[C@H](CC[C@]3(C)[C@@H]([C@H](C)CCC(=O)O)CC[C@@H]23)[C@@]2(C)CC[C@@H](O)C[C@@H]12 [OCA, obeticholic acid]
Fibrosis stage: No improvement (number of mice) (ob/ob-NASH mice; 10 mg/kg): 10 | Fibrosis stage: With improvement (number of mice) (ob/ob-NASH mice; 10 mg/kg): 2 | NAS: No improvement (number of mice) (ob/ob-NASH mice; 10 mg/kg): 8 | NAS: With improvement (number of mice) (ob/ob-NASH mice; 10 mg/kg): 4 | Collagen 1a1 (fibrosis) % fractional area, Before treatment (ob/ob-NASH mice; 10 mg/kg): 0.9 ± 0.1 % fractional area | Galectin-3 (inflammation) % fractional area, Before treatment (ob/ob-NASH mice; 10 mg/kg): 5.5 ± 0.3 % fractional area | Lipid (steatosis) % fractional area, Before treatment (ob/ob-NASH mice; 10 mg/kg): 33.4 ± 0.8 % fractional area | Collagen 1a1 (fibrosis) % fractional area, After treatment (ob/ob-NASH mice; 10 mg/kg): 9.0 ± 0.6 ^a % fractional area | Galectin-3 (inflammation) % fractional area, After treatment (ob/ob-NASH mice; 10 mg/kg): 5.0 ± 0.2 ^a % fractional area | Lipid (steatosis) % fractional area, After treatment (ob/ob-NASH mice; 10 mg/kg): 31.8 ± 0.4 % fractional area | Fibrosis stage: % improving (ob/ob-NASH mice; [2]): 17% | NAS: % improving (ob/ob-NASH mice; [2]): 33% | Fibrosis stage: No improvement (number of mice) (ob/ob-NASH mice; 30 mg/kg): 7 | Fibrosis stage: With improvement (number of mice) (ob/ob-NASH mice; 30 mg/kg): 4 | NAS: No improvement (number of mice) (ob/ob-NASH mice; 30 mg/kg): 0 | NAS: With improvement (number of mice) (ob/ob-NASH mice; 30 mg/kg): 11 | Collagen 1a1 (fibrosis) % fractional area, Before treatment (ob/ob-NASH mice; 30 mg/kg): 1.2 ± 0.2 % fractional area | Galectin-3 (inflammation) % fractional area, Before treatment (ob/ob-NASH mice; 30 mg/kg): 5.5 ± 0.4 % fractional area | Lipid (steatosis) % fractional area, Before treatment (ob/ob-NASH mice; 30 mg/kg): 32.2 ± 1.1 % fractional area | Collagen 1a1 (fibrosis) % fractional area, After treatment (ob/ob-NASH mice; 30 mg/kg): 8.0 ± 0.7 ^a % fractional area | Galectin-3 (inflammation) % fractional area, After treatment (ob/ob-NASH mice; 30 mg/kg): 4.0 ± 0.4 ^a % fractional area | Lipid (steatosis) % fractional area, After treatment (ob/ob-NASH mice; 30 mg/kg): 22.7 ± 1.0 ^a % fractional area | NAS: % improving (ob/ob-NASH mice; 30 mg/kg, subjects achieving > 1 points improvement in score from baseline): 100% ^a | ileal drug concentration compared to the liver [1]: approximately two-fold | hepatic FXR target gene expression (BSEP, OST, CYP8b1, SHP) (FXR target genes): regulated hepatic FXR genes | ileal FXR target gene expression (SHP, FGF-15) (FXR target genes): more pronounced effects
